Laboratory results: PMC5050072 (Clinical cancer research : an official journal of the …, 2016)

Legend:
GSC-like CD133+ cells = experiment: Organotypic tumor explants: FACS analysis of CD133+ cells; type: cell-based, human; settings: RO4929097 alone; n=5
[1] = system: Notch gene targets, angiogenesis and mesenchymal genes; experiment: RNA-Ampliseq gene expression profiling of matched and recurrent tumors; type: in vivo, human
Outline: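 RNA sequencing on FFPE tumor tissue. Samples were matched archival pre-treatment tissue and tissue resected after the initial 7 days of daily test compound. A further set was recurrent tumors resected at repeat surgery from patients kept on the test compound (with temozolomide) until the day of surgery (n=7).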

[2] = system: tumor blood perfusion and vascular permeability; experiment: DCE-perfusion MRI before and after 7 days of RO4929097; type: in vivo, human; settings: after 7 days of RO4929097
Outline: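 Dynamic contrast-enhanced perfusion MRI in glioma patients before and after 7 days of daily test compound given before resection. Read-outs were relative fractional plasma volume (Vp) for blood perfusion and volume transfer coefficient between plasma and extravascular extracellular space (K^trans) for vascular permeability. Values given as mean±SEM; significance by unpaired Student's t-test.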

glioblastoma explants [3] = experiment: Organotypic tumor explants: Ki-67 immunofluorescent staining; type: cell-based, human; settings: RO4929097 1 µM, 10 days in vitro; n=4
Outline: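 Fresh tumor tissue from patients resected on study was grown as 3-D organotypic explants. Established explants were treated with the test compound alone. Proliferation was read by Ki-67 immunofluorescent staining and counting of Ki-67+ nuclei before and after treatment (n=4). Mean±SEM; unpaired Student's t-test.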

[4] = system: NICD-expressing vascular structures; experiment: NICD/CD31 immunohistochemistry of tumor blood vessels; type: in vivo, human
[5] = system: Notch intracellular domain (NICD); experiment: NICD immunohistochemistry of tumor cells in matched glioblastoma tissue; type: in vivo, human; settings: after presurgical 7-day treatment; before 21.9 ± 5.4 %; n=6
Outline: (§1)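 Tumor sections taken before and after 7 days of daily test compound were immunostained; the last dose was given 2–3 h before resection. NICD used an anti-NICD antibody. At least 1,000 cells counted per marker, with morphometry by image analysis. Ki-67 values were also grouped by patient survival (n=7). Mean±SEM; unpaired Student's t-tests.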

[6] = Plasma pharmacokinetics of RO4929097; type: in vivo, human; settings: 10, 15, 20 mg, with temozolomide 75mg/m2
Outline: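 Daily test compound at 10, 15 or 20 mg, combined with temozolomide 75 mg/m² and 150 mg/m². Plasma levels measured by HPLC-MS/MS. […] Reported as mean ±SD.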

Hes1 = settings: cited from earlier work
glioblastoma explants [7] = experiment: Organotypic tumor explants: CellTiter Glo Luminescent Assay; type: cell-based, human; settings: triple combination RT+temozolomide+RO4929097; n=5
[8] = type: in vivo, human
Notch pathway components = type: in vivo, human; settings: enhancing tissue compared to areas of intact BBB, after 7 days
Outline: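 After 7 days of daily test compound (last dose 2–3 h pre-resection), tumor was sampled separately from contrast-enhancing and non-enhancing regions, defined by intraoperative MRI. Notch pathway transcripts were quantified by real-time PCR, normalized to 18S (n=6). Mean±SEM; unpaired Student's t-tests.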

[9] = system: tumor cells proliferation (Ki-67); experiment: Ki-67 immunohistochemistry of matched pre- and post-treatment tumor tissue; type: in vivo, human
Outline: as §1

[10] = Phase I 3+3 dose escalation of RO4929097 with RT and temozolomide: toxicity; type: in vivo, human
[11] = after RO4929097, survival cut-off 14 months
[12] = second surgery after prolonged course (mean 181 days)

## CC(C)(C(=O)NCC(F)(F)C(F)(F)F)C(=O)N[C@@H]1C(=O)Nc2ccccc2-c2ccccc21 [RO4929097]
GSC-like CD133+ cells
  proportion of CD133+ cells in explants: significant decrease
[1]; after presurgical 7-day RO4929097 treatment phase
  mesenchymal-associated genes C/EBPB and STAT3: downregulated
[1]; mostly recurrence group with prolonged therapy, not statistically significant
  expression of primary Notch gene targets Hes5, Hey1 and Hey2: trend towards downregulation
[1]; recurrent tumors under prolonged RO4929097 therapy
  angiogenesis markers PECAM (CD31), angiopoetins and VEGFA: upregulation
[2]; baseline 0.05± 0.01
  mean K^trans after treatment: 0.03 ± 0.01 min⁻¹
[2]; baseline 9.34± 2.4, p<0.05, 8 patients
  mean Vp ratio after drug exposure: 3.92± 0.9
Glioblastoma explants [3]
  proliferation (Ki-67 quantification) in explants: significant decrease in proliferation
[4]; Pre vs Post vs PostPP
  microvascular density: no significant change
[4]; [11]
  NICD expression on vascular structures, better survival group: 22.5 ± 5.0%
  NICD expression on vascular structures, poor survival group: 43.8 ± 9.0%
[4]; at 7 days of RO4929097, Pre 67.6 ± 5.2 %, percent of total blood vessels
  NICD-expressing vascular structures (Post): 30.0 ± 9.0%
[4]; at recurrence after prolonged treatment, Pre 67.6 ± 5.2 %
  NICD-expressing vascular structures (PostPP): 24.2 ± 5.2%
[5]
  NICD-positive tumor cells after treatment: 5.1 ± 1.3%
[6]
  mean Cmax and AUC24 for the initial dose: increased as the dose was escalated
Hes1
  concentration from which target genes (e.g. Hes1) are reduced dose-dependently: ≥ 0.1 µM
Glioblastoma explants [7]
  decrease in tumor cell viability compared to control untreated explants: ~60%
[8]; after 7 days of RO4929097, at surgery, disrupted BBB, mean ± SEM
  tumor drug level, enhancing tissue: 0.73 ± 0.13 µM
[8]; after 7 days of RO4929097, at surgery, intact BBB, mean ± SEM
  tumor drug level, non-enhancing tissue: 0.33 ± 0.04 µM
[8]; repeat surgery, prolonged RO4929097 use, single specimen
  drug level in non-enhancing tumor tissue, specimen M09: ~ 1.3 µM
[8]; [12]
  tumor drug concentration, enhancing areas: 0.77 ± 0.19 µM
  tumor drug concentration, non-enhancing areas: 0.71 ± 0.24 µM
[8]; tumor tissue, survival cut-off 14 months
  average tissue drug level, favorable survival group: 0.15 ± 0.03 µM
[8]; tumor tissue, survival cut-off 14 months, p=0.36 vs favorable
  average tissue drug level, poor survival group: 0.19 ± 0.05 µM
Notch pathway components
  Hes1 mRNA levels: remained unchanged
  mRNA of Notch receptors (Notch 2, 3 and 4): significant upregulation
  mRNA of downstream effector Hes5: suppression
Notch pathway components; n=6
  mRNA of DLL1, DLL3 and Jag2 ligands: significant downregulation
[9]; after 7 days of RO4929097, baseline 15.0 ± 2.3 %
  Ki-67, poor survival group: 20.4 ± 2.2%
[9]; after 7 days of RO4929097, baseline 37.3 ± 10.7 %
  Ki-67, favorable survival subgroup: 8.5 ± 3.2%
[9]; after 7 days of RO treatment, before 27.7 ± 7.3 %, n=7
  Ki-67 proliferation marker after treatment: 13.6 ± 3.1%
[10]
  QTc prolongation: no significant QTc prolongation
  treatment-related deaths: no treatment-related deaths
[10]; daily
  recommended phase 2 dose (RP2D): 20 mg
